Here are results for 5 compounds from ChEMBL document CHEMBL5329156, “Discovery and development of novel substituted monohydrazides as potent antifungal agents” (RSC Med Chem, 2023).

What all share (assay type): functional
Assay [1] concerns Candida albicans. Nature of the assay: Antifungal activity against itraconazole/fluconazole susceptible Candida albicans ATCC MYA-2310 assessed as fungal growth inhibition by double dilution method. In a few lines: (§1)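 Broth microdilution after CLSI M27-A3/M38-A2 with minor modifications. A single colony was grown overnight in YPD at 35 °C with shaking at 200 rpm. Cells were mixed 1:1 with compound (final 0.06-31.3 µg/mL, from DMSO stocks) and incubated 48 h at 35 °C.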

In assay [2] the test system is Candida albicans. Nature of the assay: Antifungal activity against Candida albicans ATCC 10231 assessed as fungal growth inhibition by double dilution method. In a few lines: (§2)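 Broth microdilution after CLSI M27-A3/M38-A2 with minor changes. Single colony grown overnight in YPD at 35 °C, 200 rpm. Compound final range 0.06-31.3 µg/mL; incubated 48 h at 35 °C.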
The subject of assay [3] is [Candida] auris. Kind of assay: Antifungal activity against Candida auris AR Bank # 0390 assessed as fungal growth inhibition by double dilution method. The settings on record: Candidozyma auris. In a few lines: as §2
For assay [4], the system named is Candida albicans. Kind of assay: Antifungal activity against itraconazole/fluconazole resistant Candida albicans ATCC 90819 assessed as fungal growth inhibition by double dilution method. The essentials: as §1
Assay [5] concerns Aspergillus fumigatus. Kind of assay: Antifungal activity against Aspergillus fumigatus NRRL 163 assessed as fungal growth inhibition by double dilution method.
In assay [6] the test system is Cryptococcus neoformans. Kind of assay: Antifungal activity against Cryptococcus neoformans ATCC MYA-895 assessed as fungal growth inhibition by double dilution method. In a few lines: as §2
The subject of assay [7] is Candida albicans. Kind of assay: Antifungal activity against itraconazole/fluconazole resistant Candida albicans ATCC MYA-1003 assessed as fungal growth inhibition by double dilution method. The essentials: as §1
For assay [8], the system named is Pichia kudriavzevii. Kind of assay: Antifungal activity against Pichia kudriavzevii ATCC 6258 assessed as fungal growth inhibition by double dilution method. In a few lines: as §2
For assay [9], the system named is Nakaseomyces glabratus. Kind of assay: Antifungal activity against Candida glabrata ATCC 22019 assessed as fungal growth inhibition by double dilution method. In a few lines: as §2
The test system of assay [10] is Candida albicans. Kind of assay: Antifungal activity against itraconazole/fluconazole resistant Candida albicans ATCC MYA-1237 assessed as fungal growth inhibition by double dilution method. In a few lines:
as §1

Assay [11] deals with Nakaseomyces glabratus. Kind of assay: Antifungal activity against Candida glabrata ATCC 2001 assessed as fungal growth inhibition by double dilution method. In a few lines:
as §2

The test system of assay [12] is Candida albicans. Nature of the assay: Antifungal activity against itraconazole/fluconazole susceptible Candida albicans ATCC MYA-2876 assessed as fungal growth inhibition by double dilution method. In a few lines: as §1
For assay [13], the system named is Aspergillus fumigatus. Kind of assay: Antifungal activity against Aspergillus fumigatus NRRL 6113 assessed as fungal growth inhibition by double dilution method.
The subject of assay [14] is Aspergillus flavus. Kind of assay: Antifungal activity against Aspergillus flavus ATCC MYA-3631 assessed as fungal growth inhibition by double dilution method.
Assay [15] has as its system Aspergillus terreus. Kind of assay: Antifungal activity against Aspergillus terreus ATCC MYA-3633 assessed as fungal growth inhibition by double dilution method.
The subject of assay [16] is Aspergillus nidulans. Nature of the assay: Antifungal activity against Aspergillus nidulans ATCC 38163 assessed as fungal growth inhibition by double dilution method.
The test system of assay [17] is [Candida] auris. Nature of the assay: Antifungal activity against Candida auris AR Bank # 0384 assessed as fungal growth inhibition by double dilution method. The settings on record: Candidozyma auris. The essentials:
as §2

The subject of assay [18] is Aspergillus fumigatus. Nature of the assay: Antifungal activity against Aspergillus fumigatus NRRL 5109 assessed as fungal growth inhibition by double dilution method.
Assay [19] concerns Candida albicans. Kind of assay: Antifungal activity against Candida albicans ATCC 64124 assessed as fungal growth inhibition by double dilution method. In a few lines: as §1

In brackets after ≈: the same amount, converted by molar mass.

A word on the MIC: it is the lowest concentration that inhibits growth of the organism. Turning to `COc1ccc(NNC(=O)c2ncc(F)cc2F)cc1`, the minimal inhibitory concentration (MIC) in assay [1] was 1.95 µg/mL (≈ 6.98 µM); in assay [2] it was 1.95 µg/mL (≈ 6.98 µM); in [3], 0.98 µg/mL (≈ 3.51 µM); in assay [4], 1.95 µg/mL (≈ 6.98 µM); in assay [5], 31.3 µg/mL (≈ 112 µM); in assay [6], 1.95 µg/mL (≈ 6.98 µM). For the same compound, the minimum inhibitory concentration (MIC) was determined as 0.98 µg/mL (≈ 3.51 µM) in assay [7]; 0.98 µg/mL (≈ 3.51 µM) in [8]; 7.8 µg/mL (≈ 27.9 µM) in assay [9]; 0.98 µg/mL (≈ 3.51 µM) in [10]; 7.8 µg/mL (≈ 27.9 µM) in assay [11]; 1.95 µg/mL (≈ 6.98 µM) in assay [12]. Besides, the minimum inhibitory concentration (MIC) in assay [13] was 31.3 µg/mL (≈ 112 µM); in assay [14], above 31.3 µg/mL; in assay [15], 31.3 µg/mL (≈ 112 µM); in assay [16], 1.95 µg/mL (≈ 6.98 µM); in assay [17], 3.9 µg/mL (≈ 14 µM); in assay [18] it was 31.3 µg/mL (≈ 112 µM). The minimal inhibitory concentration (MIC) in assay [19] worked out at 1.95 µg/mL (≈ 6.98 µM).
For `O=C(NNc1cccc(F)c1)c1ccc(F)cc1F`, the MIC is 3.9 µg/mL (≈ 14.6 µM) in assay [1]; 0.24 µg/mL (≈ 0.902 µM) in assay [2]; 0.24 µg/mL (≈ 0.902 µM) in assay [3]; 7.8 µg/mL (≈ 29.3 µM) in assay [4]; above 31.3 µg/mL in assay [5]; 1.95 µg/mL (≈ 7.32 µM) in [6]. The MIC is 1.95 µg/mL (≈ 7.32 µM) in assay [7]; 1.95 µg/mL (≈ 7.32 µM) in assay [8]; 3.9 µg/mL (≈ 14.6 µM) in assay [9]; 0.98 µg/mL (≈ 3.68 µM) in assay [10]; 7.8 µg/mL (≈ 29.3 µM) in assay [11]; 3.9 µg/mL (≈ 14.6 µM) in assay [12]. Moreover, the MIC in assay [13] is above 31.3 µg/mL; in assay [14], above 31.3 µg/mL; in assay [15], 1.95 µg/mL (≈ 7.32 µM); in assay [16] it was 3.9 µg/mL (≈ 14.6 µM); in [17] it was 1.95 µg/mL (≈ 7.32 µM); in [18] it was above 31.3 µg/mL. The minimal inhibitory concentration (MIC) in [19] was 1.95 µg/mL (≈ 7.32 µM).
For `COc1ccc(NNC(=O)c2ccc(F)cn2)cc1`, the MIC was 0.98 µg/mL (≈ 3.75 µM) in assay [1]; 0.24 µg/mL (≈ 0.919 µM) in assay [2]; 0.49 µg/mL (≈ 1.88 µM) in assay [3]; 0.98 µg/mL (≈ 3.75 µM) in assay [4]; above 31.3 µg/mL in assay [5]; at most 0.06 µg/mL in assay [6]. In addition, the minimum inhibitory concentration (MIC) in [7] worked out at 0.49 µg/mL (≈ 1.88 µM); in assay [8] it was 0.24 µg/mL (≈ 0.919 µM); in assay [9], 3.9 µg/mL (≈ 14.9 µM); in [10], 0.49 µg/mL (≈ 1.88 µM); in assay [11], 1.95 µg/mL (≈ 7.46 µM); in assay [12] it was 0.98 µg/mL (≈ 3.75 µM). The MIC is above 31.3 µg/mL in assay [13]; above 31.3 µg/mL in [14]; 31.3 µg/mL (≈ 120 µM) in [15]; 1.95 µg/mL (≈ 7.46 µM) in [16]; 3.9 µg/mL (≈ 14.9 µM) in assay [17]; above 31.3 µg/mL in assay [18]. The MIC in [19] stood at 0.98 µg/mL (≈ 3.75 µM).
Regarding `O=C(NNc1cccc(F)c1)c1nc(F)ccc1F`, the MIC in assay [1] is 1.95 µg/mL (≈ 7.3 µM); in assay [2], 0.98 µg/mL (≈ 3.67 µM); in assay [3], 1.95 µg/mL (≈ 7.3 µM); in [4], 3.9 µg/mL (≈ 14.6 µM); in [5] it was above 31.3 µg/mL; in assay [6] it was at most 0.06 µg/mL. Moreover, the minimum inhibitory concentration (MIC) in assay [7] worked out at 0.98 µg/mL (≈ 3.67 µM); in assay [8] it was 0.49 µg/mL (≈ 1.83 µM); in assay [9], 7.8 µg/mL (≈ 29.2 µM); in assay [10] it was 1.95 µg/mL (≈ 7.3 µM); in assay [11], 15.6 µg/mL (≈ 58.4 µM); in assay [12], 1.95 µg/mL (≈ 7.3 µM). The minimal inhibitory concentration (MIC) in assay [13] was above 31.3 µg/mL; in assay [14], above 31.3 µg/mL; in assay [15] it was 3.9 µg/mL (≈ 14.6 µM); in [16] it was 1.95 µg/mL (≈ 7.3 µM); in assay [17] it was 1.95 µg/mL (≈ 7.3 µM); in [18], above 31.3 µg/mL. Moreover, the MIC in [19] was 0.98 µg/mL (≈ 3.67 µM).
In the case of `COc1ccc(NNC(=O)c2ccc(F)cc2F)cc1`, the MIC in assay [1] is 1.95 µg/mL (≈ 7.01 µM); in [2] it was 0.98 µg/mL (≈ 3.52 µM); in [3] it was 1.95 µg/mL (≈ 7.01 µM); in assay [4], 1.95 µg/mL (≈ 7.01 µM); in [5], above 31.3 µg/mL; in assay [6] it was 0.98 µg/mL (≈ 3.52 µM). In addition, the MIC is 1.95 µg/mL (≈ 7.01 µM) in assay [7]; 0.98 µg/mL (≈ 3.52 µM) in assay [8]; 7.8 µg/mL (≈ 28 µM) in assay [9]; 1.95 µg/mL (≈ 7.01 µM) in assay [10]; 3.9 µg/mL (≈ 14 µM) in assay [11]; 1.95 µg/mL (≈ 7.01 µM) in [12]. Besides, the MIC was above 31.3 µg/mL in [13]; above 31.3 µg/mL in assay [14]; 31.3 µg/mL (≈ 112 µM) in [15]; 1.95 µg/mL (≈ 7.01 µM) in [16]; 1.95 µg/mL (≈ 7.01 µM) in assay [17]; above 31.3 µg/mL in assay [18]. Moreover, the MIC in assay [19] stood at 1.95 µg/mL (≈ 7.01 µM).
